Results from different studies.
Compare with care: the assays were run in different laboratories.
Sample: plasma

O=C(/C=C/c1cccc(S(=O)(=O)Nc2ccccc2)c1)NO  AUC(0-inf) (human; intravenous, 1800 mg/m², patients): 55200 ng·h/mL
CCOc1cc2ncc(C#N)c(Nc3ccc(OCc4ccccn4)c(Cl)c3)c2cc1NC(=O)/C=C/[C@H]1CCCN1C  AUC(0-inf) (human; oral, 80 mg, single dose): 386 ng·h/mL
COc1ccc([C@@H]2CN(C(=O)[C@@H](O)CO)C[C@@]2(C)[C@@H](C)O)cc1OC1CN(c2ccc(C)cn2)C1  AUC(0-inf) (human; oral, 5 mg, single dose, healthy volunteers): 1850 ng·h/mL
CS(=O)(=O)CCC#N  AUC(0-inf) (human; oral, 100 mg, single dose, fasted): 77000 ng·h/mL
CN(C)CCCNC(=O)/C(=C/CCCCC(=O)NO)COc1cccc2ccccc12  AUC(0-inf) (human; intravenous, 312.5 mg/m², single dose): 72600 ng·h/mL
COc1ccc(-n2nc(C(N)=O)c3c2C(=O)N(c2ccc(N4CCCCC4=O)cc2)CC3)cc1  AUC(0-inf) (male human; oral, 50 mg, single dose): 4740 ng·h/mL
CC(C)(Sc1ccncc1-c1ccc(C#N)c2ccccc12)C(=O)O  AUC(0-inf) (male human; oral, 5 mg, single dose, fed, healthy volunteers): 92.8 ng·h/mL
Cn1cc(-c2ccc(S(=O)(=O)[C@@H]3C[C@@H](C(=O)NC4(C#N)CC4)N(C(=O)C4(C(F)(F)F)CC4)C3)c(C(F)(F)F)c2)cn1  AUC(0-inf) (human; oral, 100 mg, single dose, fasted, healthy volunteers): 10600 ng·h/mL
CC(C)[C@](O)(c1ccc2cc(OC(F)F)c(OC(F)F)cc2c1)c1c[nH]nn1  AUC(0-inf) (female human; oral, 600 mg, single dose): 54700 ng·h/mL
CC(C)(O)c1ccccc1-c1ccc2[nH]c(/C=C/c3ccc(C(F)(F)F)cc3)nc2c1  AUC(0-inf) (male human; oral, 15 mg, single dose, fasted): 5190 ng·h/mL
CCCCC[C@H](O)CC[C@@H]1[C@H]2Cc3cccc(OCC(=O)O)c3C[C@H]2C[C@H]1O  AUC(0-inf) (human; inhaled, 36 µg, single dose, healthy volunteers): 0.7 ng·h/mL
C[C@@]1(c2cc(NC(=O)c3ccc(C#N)cn3)ccc2F)C=CSC(N)=N1  AUC(0-inf) (human; oral, 10 mg, single dose): 1040 ng·h/mL
CCc1nc2c(C)cc(N3CCN(CC(=O)N4CC(O)C4)CC3)cn2c1N(C)c1nc(-c2ccc(F)cc2)c(C#N)s1  AUC(0-inf) (human; oral, 1000 mg, fed, healthy volunteers): 71400 ng·h/mL
CC(C)n1cc(C#N)c2cc(-n3cc(C(=O)O)cn3)ccc21  AUC(0-inf) (human; oral, 200 mg, single dose, fed): 44300 ng·h/mL
CO[C@H]1CC[C@H](N2C(=O)CNc3ncc(-c4ccc(C(C)(C)O)nc4)nc32)CC1  AUC(0-inf) (human; oral, 30 mg, patients): 1230 ng·h/mL
O=C(Nc1c(Cl)cncc1Cl)c1ccc(OC(F)F)c(OCC2CC2)c1  AUC(0-inf) (human; oral, 0.375 mg, multiple doses, once daily): 81.4 ng·h/mL
CO[C@H]1/C=C\C=C(/C)C(=O)NC2=CC(=O)C(NCCN(C)C)=C(C[C@@H](C)C[C@H](OC)[C@H](O)[C@@H](C)/C=C(\C)[C@@H]1OC(N)=O)C2=O  AUC(0-inf) (human; intravenous, 12 mg/m², patients, infusion): 1220 ng·h/mL
CCCOc1ccc([C@H]2CNC(=O)N2c2ccc3[nH]cnc3c2)cc1  AUC(0-inf) (human; oral, 200 mg, single dose, fed, healthy volunteers): 2310 ng·h/mL
